Experimental data from different studies.
Each line is one published result; the experiments were not run side by side.

Nc1nc(O)c2ncn(COC(CO)CO)c2n1  CC50 (CRFK; cell growth or viability, MTS): > 100 µM
O=C(CCCN1CCC(O)(c2ccc(Cl)cc2)CC1)c1ccc(Br)cc1  IC50 (K562; cell growth or viability): 41.2 µM
N#Cc1ccc(NC(=S)NN)cc1  CC50 (CRFK; cell growth or viability, MTS): 84.6 µg/mL
CC[C@@]1(O)C(=O)OCc2c1cc1n(c2=O)Cc2cc3ccccc3nc2-1  Papp A→B (MDCK; Caco-2; 0.5 µM, 105 min, pH 7.4): 27 ×10⁻⁶ cm/s
CC(C)[C@H](N)C(=O)N1CCC[C@H]1B(O)O  viability (K562; cell growth or viability, ATP luminescence; 60 µM, 5 days): 98%
CC(N)C12CC3CC(CC(C3)C1)C2 (stereo not drawn)  CC50 (MDCK; cell growth or viability, MTT; 72 h): 62 µM
COc1ccc(C=NNC(=S)Nc2ccc(C#N)cc2)cc1  CC50 (CRFK; cell growth or viability, MTS): > 100 µg/mL
CCC(CC)O[C@@H]1C=C(C(=O)O)C[C@H](N)[C@H]1NC(C)=O  CC50 (MDCK; cell growth or viability, MTT; 72 h): > 200 µM
CC(C)(C)NC(=O)N[C@H](C(=O)N1C[C@H]2[C@@H]([C@H]1C(=O)NC(CC1CCC1)C(=O)C(N)=O)C2(C)C)C(C)(C)C (stereo partly drawn)  CC50 (MDCK; cell growth or viability, neutral red; 48 h): > 100 µM
